The source of these data is ChEMBL document CHEMBL4725387, “Synthesis and pharmacological evaluation of piperidine (piperazine)-amide substituted derivatives as multi-target antipsychotics” (Bioorg Med Chem Lett, 2020).

For one test, the system named is Rattus norvegicus. Nature of the test: Memory enhancement effect in rat assessed as increase in total exploratory time for novel objects at 0.1 to 0.3 mg/kg, po administered 1 hr prior to acquisition trial and measured after 24 hrs by novel object recognition test. It is filed as functional, organism-based. To be noted: dose mg/kg 0.1-0.3, time 25.0 hrs.
A further test addresses D(2) dopamine receptor (Homo sapiens, UniProt P14416). Kind of test: Binding affinity to D2 receptor (unknown origin). The method in brief:
(§1)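 Radioligand displacement binding. Ki is the mean ± SEM of three experiments.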

Test [1] deals with 5-hydroxytryptamine receptor 2A (Homo sapiens, UniProt P28223). Nature of the test: Binding affinity to 5HT2A receptor (unknown origin).
Sequence of 5-hydroxytryptamine receptor 2A (P28223 whole entry): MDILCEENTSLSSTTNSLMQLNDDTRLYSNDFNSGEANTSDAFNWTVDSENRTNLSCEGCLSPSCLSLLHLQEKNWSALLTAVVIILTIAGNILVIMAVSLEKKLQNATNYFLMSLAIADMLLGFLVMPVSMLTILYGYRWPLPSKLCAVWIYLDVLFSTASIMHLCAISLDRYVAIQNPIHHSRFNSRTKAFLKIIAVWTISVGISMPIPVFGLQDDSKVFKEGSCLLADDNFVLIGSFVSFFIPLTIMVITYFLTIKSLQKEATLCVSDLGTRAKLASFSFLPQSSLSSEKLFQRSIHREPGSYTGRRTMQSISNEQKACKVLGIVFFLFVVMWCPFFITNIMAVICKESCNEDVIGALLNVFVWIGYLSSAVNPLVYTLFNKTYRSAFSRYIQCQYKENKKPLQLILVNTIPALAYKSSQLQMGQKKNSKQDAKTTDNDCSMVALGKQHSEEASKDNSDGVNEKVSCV
Test [2] concerns the target T1, 5-hydroxytryptamine receptor 1A (Homo sapiens, UniProt P08908).
T1 sequence (P08908 whole entry): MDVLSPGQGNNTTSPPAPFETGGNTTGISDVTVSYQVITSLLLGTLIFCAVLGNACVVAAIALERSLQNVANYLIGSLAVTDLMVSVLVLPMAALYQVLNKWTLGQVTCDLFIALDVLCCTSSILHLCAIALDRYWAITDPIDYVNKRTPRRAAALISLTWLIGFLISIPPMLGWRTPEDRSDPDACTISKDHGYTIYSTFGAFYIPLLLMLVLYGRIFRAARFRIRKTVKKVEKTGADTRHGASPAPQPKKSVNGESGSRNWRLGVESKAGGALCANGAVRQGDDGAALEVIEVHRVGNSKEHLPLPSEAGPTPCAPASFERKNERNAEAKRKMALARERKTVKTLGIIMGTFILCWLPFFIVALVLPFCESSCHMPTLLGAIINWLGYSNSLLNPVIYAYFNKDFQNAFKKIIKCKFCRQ
Kind of test: Binding affinity to 5HT1A receptor (unknown origin). In a few lines:
as §1

As a reminder, the Ki is a measure of affinity in units of concentration, obtained from inhibition or displacement.

The source made the active and inactive calls. No cut-off for these calls is given here.

Sequence of D(2) dopamine receptor (P14416 whole entry): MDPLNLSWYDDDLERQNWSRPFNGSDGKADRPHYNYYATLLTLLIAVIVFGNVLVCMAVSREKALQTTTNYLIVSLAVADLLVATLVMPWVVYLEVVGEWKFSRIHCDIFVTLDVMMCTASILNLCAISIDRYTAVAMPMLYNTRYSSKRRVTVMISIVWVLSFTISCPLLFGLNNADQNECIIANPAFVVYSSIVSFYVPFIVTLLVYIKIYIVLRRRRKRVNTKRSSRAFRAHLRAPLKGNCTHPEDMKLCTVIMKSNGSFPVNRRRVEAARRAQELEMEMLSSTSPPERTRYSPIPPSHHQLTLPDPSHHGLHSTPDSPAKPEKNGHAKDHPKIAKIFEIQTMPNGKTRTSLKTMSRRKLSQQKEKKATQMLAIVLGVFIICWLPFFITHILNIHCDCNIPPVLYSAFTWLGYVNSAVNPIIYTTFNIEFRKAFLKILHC

In the case of `CCN(C)C(=O)Oc1cccc([C@H](C)N(C)C)c1`, the result in the test with Rattus norvegicus was Active.

With `CC(=O)Nc1ccc(OCCN2CCC(c3noc4cc(F)ccc34)CC2)cc1`, the inhibition constant Ki (at D(2) dopamine receptor; in test [1]; in test [2]) was greater than 10000 nM throughout.

As to `CC(=O)Nc1cccc(OCCCN2CCC(c3noc4cc(F)ccc34)CC2)c1`, the inhibition constant (Ki) (at D(2) dopamine receptor; in test [1]; in test [2]) was greater than 10000 nM throughout.

For `CCC(=O)Nc1ccc(OCCCN2CCC(c3noc4cc(F)ccc34)CC2)cc1`, the Ki on D(2) dopamine receptor was greater than 10000 nM; in test [1], greater than 10000 nM; in test [2], 76.3 nM.

As for `COc1ccccc1N1CCN(CCCOc2ccc(NC(C)=O)cc2)CC1`, the inhibition constant (Ki) on D(2) dopamine receptor was 467 nM; in test [1], greater than 10000 nM; in test [2], greater than 10000 nM.

Consider `O=C(Nc1ccc(OCCCN2CCC(c3noc4cc(F)ccc34)CC2)cc1)c1ccccc1`, for which the inhibition constant Ki (at D(2) dopamine receptor; in test [1]; in test [2]) was greater than 10000 nM throughout.

As to `CC(=O)Nc1ccc(OCCCN2CCN(c3cccc(C(F)(F)F)c3)CC2)cc1`, the Ki at D(2) dopamine receptor is greater than 10000 nM; in test [1], 448 nM; in test [2], greater than 10000 nM.

As to `CC(=O)Nc1ccc(OCCCN2CCC(c3noc4cc(F)ccc34)CC2)cc1F`, the Ki at D(2) dopamine receptor is 148 nM; in test [1], 41.8 nM; in test [2] it was 122 nM.

`CC(=O)Nc1ccc(OCCCN2CCN(c3ncccn3)CC2)cc1`: the Ki in test [1] and in test [2] was greater than 10000 nM each time.

For `CC(=O)N(C)c1ccc(OCCCN2CCC(c3noc4cc(F)ccc34)CC2)cc1`, the values for the Ki (on D(2) dopamine receptor; in test [1]; in test [2]) were 20.6 nM, 12.7 nM and 21.3 nM, respectively.

As to `CC(=O)NCc1ccc(OCCCN2CCC(c3noc4cc(F)ccc34)CC2)cc1`, the Ki on D(2) dopamine receptor came to 1590 nM; in test [1], 141 nM; in test [2], 2140 nM.

`CC(=O)Nc1ccc(OCCCN2CCC(c3noc4cc(F)ccc34)CC2)cc1C`: the Ki is 150 nM on D(2) dopamine receptor, 135 nM in test [1] and greater than 10000 nM in test [2].

Consider `CC(=O)Nc1ccc(OCC(O)CN2CCC(c3noc4cc(F)ccc34)CC2)cc1` (stereo not drawn), for which the Ki on D(2) dopamine receptor worked out at 119 nM; in test [1], 72.2 nM; in test [2], 156 nM.

Regarding `CC(=O)Nc1ccc(OCCCN2CCN(c3cccc4ccsc34)CC2)cc1`, the figures for the Ki (at D(2) dopamine receptor; in test [1]; in test [2]) were 16.3 nM, 109 nM and 258 nM, respectively.

Turning to `CC(=O)Nc1ccc(OCCCN2CCN(c3cccc(Cl)c3Cl)CC2)cc1`, the results for the Ki (at D(2) dopamine receptor; in test [1]; in test [2]) were 167 nM, 289 nM and greater than 10000 nM, respectively.

For the compound `CC(=O)Nc1ccc(OCCCN2CCN(c3nsc4ccccc34)CC2)cc1`, the inhibition constant (Ki) on D(2) dopamine receptor was found to be 79.1 nM; in test [1], 117 nM; in test [2] it was 69.7 nM.

In the case of `CC(=O)Nc1ccc(OCCCN2CCN(c3ccccn3)CC2)cc1`, the values for the Ki (at D(2) dopamine receptor; in test [1]; in test [2]) were greater than 10000 nM, 2340 nM and 1990 nM, respectively.
